TAAR1 ag – human TAAR1 agonists, primary screen, Fluo-8 calcium fluorescence, CHO RD-HGA16 cells; vehicle wells 0%, saturating PEA agonist 100%; Trace amine-associated receptor 1 (Homo sapiens), Q96RJ0; activation, % at 3 µM; 360,000 tested, 0.99% active;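 active means activation above the mean activation of all test compounds in the run plus 3 SD, cut at about 38% in these data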
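Test system: RD-HGA16 (CHO) cells co-expressing Gα16 and hTAAR1 | Doses: Single dose, 3 µM | Schedule: 17-24 h seeding, 75 min 37 °C dye, 30 min RT | Evaluation: % activation from peak over basal fluorescence ratio, DMSO-to-PEA scaled | Technique: Kinetic Fluo-8 calcium fluorescence | Benchmarks: Low control DMSO, high control PEA (EC100)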
TRPML3 agonist – human TRPML3 channel agonists, primary screen, cell-based, HEK293 TRPML3-YFP, Fluo-8 calcium fluorescence, 3 µM | Mucolipin-3 (Homo sapiens), Q8TDD5 | 100% = the carbachol control signal | activation, % at 3 µM | 220,000 tested, 0.29% active;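 active means activation above its plate's cutoff, the mean activation of the plate's test wells plus 3 SD, cut at about 12% in these data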
Target sequence (Q8TDD5 whole entry, looked up): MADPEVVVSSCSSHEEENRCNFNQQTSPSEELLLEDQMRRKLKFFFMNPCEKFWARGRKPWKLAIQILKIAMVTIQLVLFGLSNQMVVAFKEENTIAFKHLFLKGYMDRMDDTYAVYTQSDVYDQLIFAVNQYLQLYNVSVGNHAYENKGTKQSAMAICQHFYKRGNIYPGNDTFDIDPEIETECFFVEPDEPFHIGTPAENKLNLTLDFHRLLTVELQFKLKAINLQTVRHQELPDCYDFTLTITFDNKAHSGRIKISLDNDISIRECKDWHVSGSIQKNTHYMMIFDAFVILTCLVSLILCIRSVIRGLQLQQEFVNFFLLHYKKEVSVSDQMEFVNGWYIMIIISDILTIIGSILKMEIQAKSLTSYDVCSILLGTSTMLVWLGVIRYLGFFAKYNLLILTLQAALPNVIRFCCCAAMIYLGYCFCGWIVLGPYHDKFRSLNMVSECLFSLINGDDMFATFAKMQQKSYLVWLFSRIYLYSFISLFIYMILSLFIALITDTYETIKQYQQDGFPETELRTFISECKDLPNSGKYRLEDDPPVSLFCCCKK
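Material: HEK293 cells stably carrying human TRPML3-YFP; compound dosing: single dose, 3 µM final nominal compound, 0.3% DMSO final; incubation: 1-h 37 °C dye load, 5-s basal, 120-s post-compound reads; technique: Fluo-8 intracellular calcium fluorescence, excitation 470-495 nm, emission 515-575 nm; read-out basis: percent activation from peak-to-basal fluorescence ratio, scaled between DMSO and carbachol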
TRPN1 ag – zebrafish TRPN1 channel agonists, primary screen, cell-based, HEK293, calcium fluorescence. transient receptor potential cation channel N1 (TRPN1/NompC), Danio rerio. HEK293 zebrafish TRPN1-YFP, Fluo-8 calcium fluorescence; 100% = response to 87 µM carbachol. activation, % at 3 µM. 220,000 tested, 0.18% active;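 active means activation above its plate's cutoff, the mean activation of test wells on that plate plus 3 SD, cut at about 19% in these data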
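System: zebrafish TRPN1-YFP in HEK293 cells / Dosing: 3 µM single point / Timing: dye loading 1 h at 37 °C, then 30 min room temperature / Signal: Fluo-8 calcium fluorescence, excitation 470-495 nm, emission 515-575 nm / Read-out basis: percent activation from peak over basal fluorescence ratio, control-normalized / Control set: high carbachol 87 µM, low DMSO alone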
LANA-H2B inh – blockers of LANA interaction with H2A/H2B – biochemical, FP readout, HTS, primary screen; Protein LANA1 (Human herpesvirus 8 type P (isolate GK18)), Q9QR71; cell-free LANA-H2A/H2B peptide, fluorescence polarization; inhibition, % (concentration not given with the values); 320,000 tested, 0.6% active; AID 2629, 2010; in the data active means inhibition mostly above about 10%, no sharp cut-off; inactive means mostly below about 6.7%
TAAR1 antagonist – human TAAR1 antagonists, primary screen, Fluo-8 calcium fluorescence, CHO RD-HGA16 cells | antagonist | AID 624466, 2012 | inhibition, % at 3 µM | Trace amine-associated receptor 1 (Homo sapiens), Q96RJ0 | 360,000 tested, 1.5% active;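 active means inhibition above a per-plate cutoff, the mean inhibition of test compounds on that plate plus 3 SD, cut at about 49% in these data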
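Test system – hTAAR1-expressing CHO RD-HGA16 cells, Gα16-coupled · Also added – β-PEA at EC80 concentration, post-compound challenge · Compound – 3 µM, single point · Incubation – dye loading 75 min at 37 °C, then 30 min room temperature · Measured by – Fluo-8 intracellular calcium dye fluorescence, real-time kinetic reads · Benchmarks – vehicle and agonist controls · Replicates – singlicate, one well per test compound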
GPR7 antag – GPR7 receptor antagonists, primary screen, cell-based, fluorescence, single concentration; Neuropeptides B/W receptor type 1 (Homo sapiens), P48145; GPR7-expressing cells, fluorescence antagonist assay; inhibition, % at 4.4 µM; 290,000 tested, 1.1% active; in the data active means inhibition above about 16%, passing the limit was not always enough;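 further: cells stimulated with the agonist NPW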
Each line names hits and unclear results; the compound was inactive in the other large screens. Most compounds without a hit are left out; they make up all but 3.4% or so of the library.

COc1ccc(C2C3=C(Nc4ncnn42)c2ccccc2CCC3)cc1 (stereo not given)	none
O=C(Nc1ccc(NC(=O)c2ccco2)cc1)c1ccco1	none (no result: TRPML3 agonist, TRPN1 ag)
CCN(CC)CCCNC(=O)c1cc(-c2ccc(O)cc2)on1	none
COc1ccc(C(C(=O)NCCC(C)C)N(CCO)C(=O)c2snc(C(N)=O)c2N)cc1 (stereo not given)	LANA-H2B inh 23.3 (no result: TRPML3 agonist, TRPN1 ag)
COc1ccccc1C(=O)NCC(=O)OC(C)C(=O)N(C)C1CCCCC1 (stereo not given)	LANA-H2B inh 19 (no result: TRPML3 agonist, TRPN1 ag, GPR7 antag)
O=C(CCN1C(=O)/C(=C/c2ccccc2Cl)SC1=S)Nc1cccnc1	TAAR1 antagonist 50 (no result: TRPML3 agonist, TRPN1 ag)
COC(=O)c1cc(NC(=O)c2ccc([N+](=O)[O-])cc2)c(=O)oc1C	LANA-H2B inh 13.1
CCOC(=O)N1CCN(CC(=O)Nc2c(C(=O)OC)[nH]c3ccccc23)CC1	none
CCCCCCC(=O)NC1CCCCN(C)C1=O (stereo not given)	none (no result: TRPML3 agonist, TRPN1 ag, LANA-H2B inh, GPR7 antag)
O=C(N[C@H](C(=O)N1CCC[C@H]1C(=O)NC1CCCC1)C1CCCCC1)c1ccco1	none (no result: TRPML3 agonist, TRPN1 ag, LANA-H2B inh, GPR7 antag)
Cc1ccc(NC(=O)NNC(=O)CSC2CCc3ccccc32)c(C)c1 (stereo not given)	none (no result: TRPML3 agonist, TRPN1 ag, LANA-H2B inh, GPR7 antag)
Cc1cc(C)n(Cc2ccc(NC(=O)c3ccc(COc4ccccc4Br)cc3)cc2)n1	TAAR1 antagonist 49
Cc1nn(Cc2ccccc2)c(Cl)c1C(=O)OCc1nnc(-c2ccccc2)o1	TAAR1 antagonist 50.8
NC(=O)c1nsc(C(=O)N(c2cccc(F)c2)C(C(=O)NCc2ccccc2)c2ccc(O)cc2)c1N (stereo not given)	TAAR1 antagonist 52.5 (no result: TRPML3 agonist, TRPN1 ag)
COc1ccc(CCNC(=O)C(=O)NCC2CCCO2)cc1OC (stereo not given)	LANA-H2B inh 40.6
COc1cc(NC(=O)COc2cc3oc(=O)cc(C)c3cc2Cl)cc(OC)c1OC	LANA-H2B inh 15 (no result: TRPML3 agonist, TRPN1 ag)
Cc1ccccc1/C=C1\Oc2ccccc2C1=O	LANA-H2B inh 57 (no result: TRPML3 agonist, TRPN1 ag, GPR7 antag)
C/C(=N/NC(=O)c1ccncc1)c1ccc(NC(=O)c2ccccc2)cc1	none (no result: TRPML3 agonist, TRPN1 ag)
Cc1ccccc1C(=O)N1CCC2CC1c1cc(-c3ccc(F)cc3)ccc12 (stereo not given)	TAAR1 antagonist 59.5 (no result: TRPML3 agonist, TRPN1 ag, LANA-H2B inh, GPR7 antag)
CNC(=S)N/N=C/c1cccc(OCc2ccccc2F)c1	none
O=C(c1ccco1)N1CCN(c2cc(=O)n(-c3ccc(Cl)cc3)c(=O)[nH]2)CC1	LANA-H2B inh 19
COc1ccc(-c2cc(C(=O)OC3CCOC3=O)c3ccccc3n2)cc1 (stereo not given)	TAAR1 antagonist 53.4
COc1ccccc1NS(=O)(=O)c1ccc2c(c1)OCCO2	none (no result: TRPML3 agonist, TRPN1 ag, LANA-H2B inh)
CC(C)CC(NC(=O)OCc1ccccc1)C(=O)NCC(=O)NCC(=O)OCc1ccccc1 (stereo not given)	none (no result: TRPML3 agonist, TRPN1 ag, LANA-H2B inh, GPR7 antag)
Cc1oc2c(c(=O)c1C)C(=O)CC(c1ccccc1)C2 (stereo not given)	none
O=S(c1ccc2ccccc2c1)c1cnns1 (stereo not given)	TAAR1 ag 55
COc1ccc(-c2cc(C(=O)OCC(=O)N(C)C)c3ccccc3n2)cc1	GPR7 antag 17.8
COCCCN1C(=O)C(CC(=O)NCc2cccs2)CC(C(=O)N(C(C)C)C(C)C)=C1C (stereo not given)	none (no result: TRPML3 agonist, TRPN1 ag, LANA-H2B inh, GPR7 antag)
Nc1ncnc2c1ncn2[C@@H]1O[C@H](C(=O)N[C@@H](CCc2ccccc2)C(=O)N2CCN(CC(=O)N3CCCC3)CC2)[C@@H](O)[C@H]1O	none (no result: TRPML3 agonist, TRPN1 ag, LANA-H2B inh, GPR7 antag)
O=C(OCCN1C(=O)c2cccc3c(N4CCOCC4)ccc(c23)C1=O)c1ccc(Cl)cc1Cl	LANA-H2B inh 30
Cc1c(NC(=O)CN2C(=O)C(=O)c3ccccc32)c(=O)n(-c2ccccc2)n1C	none

From PubChem
